# Experimental data published in ChEMBL document CHEMBL3352586, “Pyridyl benzamides as a novel class of potent inhibitors for the kinetoplastid Trypanosoma brucei” (J Med Chem, 2014).
# Tests used:
# [1] = test system: Liver microsome; assay: Drug level in human liver microsomes treated with N-(5-fluoropyridin-2-yl)-2-methylbenzamide at 10 uM after 60 mins by LC-MS analysis in presence of NADPH; settings: 1 h
# [2] = Selectivity index, ratio of IC50 for HEK293 cells to IC50 for Trypanosoma brucei brucei 427; assay type: toxicity, cell-based; settings: human, read-out: Ratio IC50
# [3] = test system: Plasmodium falciparum; assay: Antimicrobial activity against erythrocytic stage of Plasmodium falciparum NF54 infected in human washed RBC assessed as [3H]-hypoxanthine incorporation incubated for 48 hrs prior to [3H]-hypoxanthine addition measured after 24 hrs by liquid scintillation counting analysis; assay type: functional, organism-based
# [4] = test system: Leishmania donovani; assay: Antimicrobial activity against amastigote form of Leishmania donovani MHOM/ET/67/L82 after 70 hrs by alamar blue assay; assay type: functional, organism-based; settings: MHOM/ET/67/L82, 70 h
# Summary of the method: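 Leishmania donovani MHOM-ET-67/L82 axenic amastigotes, with miltefosine as reference drug.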
# [5] = test system: Trypanosoma cruzi; assay: Antimicrobial activity against amastigote form of Trypanosoma cruzi Tulahuen C2C4 infected in rat L6 cells after 96 hrs by microscopic analysis; settings: Tulahuen C2C4, L6, 96 h
# [6] = test system: Trypanosoma brucei rhodesiense; assay: Antimicrobial activity against bloodstream form of Trypanosoma brucei rhodesiense STIB 900 after 70 hrs by alamar blue assay; assay type: functional, organism-based; settings: STIB 900, 70 h
# Summary of the method: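 Trypanosoma brucei rhodesiense STIB 900 bloodstream-form trypomastigotes, with melarsoprol as reference drug.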
# [7] = test system: L6; assay: Cytotoxicity against rat L6 cells after 70 hrs by alamar blue assay; assay type: cell-based; settings: L6, 70 h
# Summary of the method: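 Cytotoxicity on the rat skeletal myoblast L-6 strain, with podophyllotoxin as reference drug.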
# [8] = test system: Trypanosoma brucei brucei; assay: Antimicrobial activity against bloodstream form of Trypanosoma brucei brucei 427 after 48 hrs by alamar blue assay; assay type: functional, organism-based; settings: Trypanosoma brucei, 427, 48 h
# [9] = Partition coefficient, log D of the compound at pH 7.4 by HPLC method; assay type: physicochemical; settings: octanol/water
# Summary of the method: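 Distribution coefficient at pH 7.4 was measured chromatographically.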
# [10] = test system: Trypanosoma brucei brucei; assay: Trypanocidal activity against Trypanosoma brucei brucei after 24 hrs by hemocytometry relative to control; assay type: functional
# Summary of the method: (§1)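 T.b. brucei parasites were seeded and held 24 h at 37 °C/5% CO₂. Compounds were diluted in DMEM and added to give the MIC, defined as the lowest concentration at the plateau (>95% activity) of the Alamar blue assay. Wells were viewed by microscope after 24, 48 and 72 h, and sampled wells were counted by hemocytometer. Percentage killed was taken against puromycin (1.15 μM) and 0.4% DMSO controls, in duplicate.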
# [11] = test system: Liver microsome; assay: Intrinsic clearance in human liver microsomes at 1 uM after 60 mins by LC-MS analysis; assay type: ADME; settings: 1 h
# Summary of the method: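 In vitro intrinsic clearance was measured in human liver microsomes and expressed per mg protein. A hepatic extraction ratio (E_H) was predicted from the in vitro data.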
# [12] = Kinetic solubility of the compound at 10 mg/ml at pH 6.5 by nephelometry; assay type: physicochemical; settings: buffer, read-out: Kinetic_solubility
# Summary of the method: (§2)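 Kinetic solubility was read by nephelometry at pH 2 and pH 6.5 and reported as μg/mL ranges.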
# [13] = Plasma protein binding in human […] by chromatographic method; assay type: ADME, cell-free; settings: read-out: PPB (converted)
# Summary of the method: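 Human plasma protein binding was estimated by a chromatographic method.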
# [14] = test system: Trypanosoma brucei brucei; assay: Trypanocidal activity against Trypanosoma brucei brucei after 72 hrs by hemocytometry relative to control; assay type: functional
# Summary of the method: as §1
# [15] = test system: Trypanosoma brucei brucei; assay: Trypanocidal activity against Trypanosoma brucei brucei after 48 hrs by hemocytometry relative to control; assay type: functional
# Summary of the method: as §1
# [16] = test system: Liver microsome; assay: Drug metabolism in human liver microsomes assessed as M+16 formation at 10 uM after 60 mins by LC-MS analysis in presence of NADPH/UDPGA; settings: 1 h
# [17] = test system: Liver microsome; assay: Drug metabolism in human liver microsomes assessed as M+32 formation at 10 uM after 60 mins by LC-MS analysis in presence of NADPH; settings: 1 h
# [18] = test system: Liver microsome; assay: Drug metabolism in human liver microsomes assessed as M+16 formation at 10 uM after 60 mins by LC-MS analysis in presence of NADPH; settings: 1 h
# [19] = Kinetic solubility of the compound at 10 mg/ml at pH 2 by nephelometry; assay type: physicochemical; settings: buffer, read-out: Kinetic_solubility
# Summary of the method: as §2
# [20] = test system: Liver microsome; assay: Drug metabolism in human liver microsomes assessed as M-111 formation at 1 uM after 60 mins by LC-MS analysis in presence of NADPH; assay type: ADME; settings: 1 h
# [21] = test system: Liver microsome; assay: Drug metabolism in human liver microsomes assessed as M+32 formation at 1 uM after 60 mins by LC-MS analysis in presence of NADPH/UDPGA; assay type: ADME; settings: 1 h
# [22] = test system: Liver microsome; assay: Drug level in human liver microsomes treated with N-(4-chloropyridin-2-yl)-3-fluoro-2-methylbenzamide at 1 uM after 60 mins by LC-MS analysis in presence of NADPH; assay type: ADME; settings: 1 h
# [23] = Selectivity index, ratio of IC50 for rat L6 cells to IC50 for bloodstream form of Trypanosoma brucei rhodesiense STIB 900; assay type: toxicity, cell-based; settings: read-out: Ratio IC50
# Summary of the method: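 Bloodstream-form trypomastigotes of T. b. rhodesiense STIB 900 run with melarsoprol as reference drug. The counter-screen used the rat skeletal myoblast L-6 line, with podophyllotoxin as reference. The index is the L-6 IC50 divided by the parasite IC50.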
# [24] = test system: Trypanosoma brucei brucei; assay: Antimicrobial activity against bloodstream form of Trypanosoma brucei brucei 427 at 10 uM after 48 hrs by alamar blue assay; assay type: functional; settings: Trypanosoma brucei, 427, 48 h
Compound,selectivity ratio [2],IC50 [3] [µM],IC50 [4] [µM],IC50 [5] [µM],IC50 [6] [µM],IC50 [7] [µM],IC50 [8] [µM],logD [9],CLint [11] [µL/min/mg],solubility kinetic [12] [µg/mL],fraction unbound [13],solubility kinetic [19] [µg/mL],also measured
Cc1ccccc1C(=O)N(O)c1ccc(F)cn1,,,,,,,,,,,,,Drug metabolism [1]: metabolite_detected
Cc1ccc(C(=O)Nc2ccccn2)c(C)c1,85,93,> 133,187,0.24,283,0.98,,,,,,
Cc1c(F)cccc1C(=O)Nc1cc(Cl)ccn1,177,,,,,,0.47,2.3,254,12.5,0.283,12.5,Activity [10]: 64.23%; Activity [14]: 98.8%; Activity [15]: 83.7%; Drug metabolism [16]: metabolite_detected; Drug metabolism [17]: metabolite_detected; Drug metabolism [18]: metabolite_detected; Drug metabolism [20]: metabolite_detected; Drug metabolism [21]: metabolite_detected
Cc1ccccc1C(=O)Nc1cc(-c2ccccc2)ccn1,31,91,> 124,66,0.97,70,2,,,,,,
Cc1c(F)cccc1C(N)=O,,,,,,,,,,,,,Drug metabolism [22]: metabolite_detected
Cc1c(C(=O)Nc2ccccn2)ccc(F)c1F,205,17,> 121,176,0.1,308,0.41,2.8,154,25,0.361,50,Activity [10]: 92%; Activity [14]: 99.9%; Activity [15]: 99.95%
Cc1cc(Br)ccc1C(=O)Nc1ccccn1,60,48,> 103,100,0.045,193,1.1,3.2,97,> 100,0.119,> 100,selectivity ratio [23]: > 4000
Cc1ccnc(NC(=O)c2ccc(F)c(F)c2C)c1,93,72,> 113,147,0.64,223,0.9,,,,,,
COc1ccc(C[C@H](N)C(=O)N[C@H]2[C@@H](O)[C@H](n3cnc4c(N(C)C)ncnc43)O[C@@H]2CO)cc1 [PUROMYCIN],,,,,,,,,,,,,Activity [10]: 100%; Activity [14]: 100%; Activity [15]: 100%
Cc1ccnc(NC(=O)c2ccccc2C)c1,> 37,124,> 133,173,0.36,146,2.1,2.8,129,25,0.299,> 100,
Cc1ccccc1C(=O)Nc1ccccn1,27.5,36,48,152,2.1,156,3.03,,,,,,inhibition at 10 µM [24]: 80%
N=C(N)c1ccc(OCCCCCOc2ccc(C(=N)N)cc2)cc1 [PENTAMIDINE],,,,,,,,,,,,,Activity [10]: 58.1%; Activity [14]: 100%; Activity [15]: 100%
Cc1ccccc1C(=O)Nc1ccc(O)cn1,,,,,,,,,,,,,Drug metabolism [1]: metabolite_detected
Cc1c(F)cccc1C(=O)Nc1ccccn1,94,103,> 131,198,0.61,310,0.89,2.6,58,25,0.321,50,
Cc1ccccc1C(=O)Nc1cc(Cl)ccn1,> 38,88,168,168,0.61,224,2.1,3.4,128,12.5,0.134,25,
Cc1ccccc1C(=O)Nc1cc(C#Cc2ccccc2)ccn1,> 51,9.7,> 96,71,0.061,198,1.7,4.7,27,< 1.6,0.017,1.6,
